A selection: hits, their analogues and other compounds. The true share with any hit is near 5.8%.
T cruzi growth-1 = T. cruzi proliferation inhibition; T. cruzi beta-gal in NIH3T3, GalScreen luminescence, 90 h; inhibition, % at 8.34 µM; 5.9% of 77,000 active;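 active = mean inhibition above about 93%, with at least 55% of replicates each passing it, limit read from the data, passing the limit was not always enough; inconclusive = only one of those two conditions holds; inactive = neither condition holds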
GASC1 inh = KDM4C (human) demethylase inhibition | Q9H3R0 | GST-KDM4C 2-372, H3K9me3 peptide, LANCE TR-FRET | inhibition, % at 12.5 µM | 0.15% of 96,000 active | AID 720574;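 active = mean replicate inhibition above about 25%, with at least 55% of replicates also reaching it, limit read from the data, passing the limit was not always enough; inconclusive = only one of those two conditions met; inactive = neither condition met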
Target sequence (Q9H3R0 2-372 limits assumed): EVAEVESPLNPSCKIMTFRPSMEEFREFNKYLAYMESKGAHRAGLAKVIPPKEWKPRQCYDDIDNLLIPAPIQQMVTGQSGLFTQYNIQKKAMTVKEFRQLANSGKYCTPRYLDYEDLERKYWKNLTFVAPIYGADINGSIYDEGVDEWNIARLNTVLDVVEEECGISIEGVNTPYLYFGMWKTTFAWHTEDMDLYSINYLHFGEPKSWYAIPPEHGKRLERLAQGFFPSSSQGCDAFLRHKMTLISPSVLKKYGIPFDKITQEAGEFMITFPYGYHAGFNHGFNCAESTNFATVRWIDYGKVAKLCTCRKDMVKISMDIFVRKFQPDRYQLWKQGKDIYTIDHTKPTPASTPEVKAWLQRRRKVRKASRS
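reagent = H3K9me3 peptide substrate, Fe(II), 2-oxoglutarate | system = GST-tagged GASC-1 (JMJD2C) catalytic fragment, aa 2-372 | amount = enzyme final amount 10 nM | read-out = Fall in 671/618 emission ratio as inhibition | medium = HEPES buffer, pH 7.5, plus ascorbate | schedule = 30 min reaction, 60 min detection, RT | measured by = LANCE TR-FRET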
IDH1 mut inh = inhibitors of human IDH1 R132H; O75874; IDH1 R132H reductase, diaphorase/resazurin fluorescence, 60 min; inhibition, % at 10 µM; 0.18% of 70,000 active; AID 624101; in the data active = inhibition above about 34%; inconclusive = no clear call, values can overlap the other calls; inactive = below about 11%;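 also: 0% = DMSO and 100% = no enzyme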
Pf Dd2 growth = blocks growth of Plasmodium falciparum Dd2 parasites; P. falciparum Dd2 growth, SYBR Green, 72 h; stronger effect = lower value; activity change, % at 10 µM; 2.3% of 94,000 active; AID 1159554; in the data active = activity change below about -80%; inconclusive = no clear call, values can overlap the other calls
T cruzi growth-2 = inhibitors of T. cruzi proliferation; shares compounds with T cruzi growth-1; T. cruzi beta-gal in NIH3T3, GalScreen luminescence, 90 h; inhibition, % at 8.35 µM; 72% of 5,600 active; AID 651739;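 active = mean replicate inhibition above about 95% and at least 55% of replicates individually reaching it, limit read from the data; inconclusive = only one of the two criteria is met; inactive = neither criterion is met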
T cruzi growth-3 = Trypanosoma cruzi proliferation inhibition; inhibition, % at 2.09 µM; 21% of 5,600 active; shares compounds with T cruzi growth-1; T. cruzi beta-gal in NIH3T3, GalScreen luminescence, 90 h;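 active = mean inhibition above about 95%, with at least 55% of replicates also reaching it, limit read from the data; inconclusive = meets just one of the two conditions; inactive = meets neither condition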;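 also: plate controls were neutral control median for no effect and positive control median for full effect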
3T3 cytotox = NIH/3T3 (mouse) viability loss; 14% of 5,600 active; cytotoxicity (signal decrease), % at 8.35 µM; AID 651742; shares compounds with T cruzi growth-1; NIH/3T3 viability, CellTiter-Glo ATP luminescence, 90 h;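 active = mean signal decrease across replicates above about 35% based on untreated-well scatter, with enough replicates individually passing, limit read from the data; inconclusive = no rule stated though some were filed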;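 also: 0% = median of neutral control wells and 100% = median of positive control wells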
NIH3T3 tox 2 = kills mouse NIH/3T3 fibroblasts | shares compounds with T cruzi growth-1 | NIH/3T3 viability, CellTiter-Glo ATP luminescence, 90 h | inhibition, % at 24.9 µM | 56% of 5,600 active;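 active = mean loss of cell viability signal at or above a set limit, and enough replicates individually reaching it; inconclusive = meets only the mean limit or only the replicate share; inactive = meets neither condition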;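 also: 0% = median of neutral control wells and 100% = median of positive control wells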
* marks the source's active call; other numbers are inactive results.

How did N#Cc1cccc(-c2ccc([C@H]3[C@H]4CN(C(=O)Cc5ccccc5)CCCCN4[C@H]3CO)cc2)c1 do in these assays?
T cruzi growth-1: inconclusive; GASC1 inh: -0.5; Pf Dd2 growth: -13.5; T cruzi growth-2: 71.2; T cruzi growth-3: -4.1; 3T3 cytotox: 12.0; NIH3T3 tox 2: 6.5

What do the screens show for `Cc1ccc(OC(=O)N(C)C[C@@H]2OCc3ccccc3-c3c(n(C)c4ccccc34)C(=O)N([C@@H](C)CO)C[C@H]2C)cc1`?
GASC1 inh: -3.2; Pf Dd2 growth: -83.1*

Results for COC1CC(O[C@H]2CC[C@@]3(C)C(CCC4C3CC[C@]3(C)C(C5=CC(=O)OC5)CCC43O)C2)OC(C)C1OC1OC(COC2OC(CO)C(O)C(O)C2O)C(O)C(O)C1O (some centres not stated) ?
IDH1 mut inh: 0.2

Results for O=C(Cc1cccnc1)N1CCCCN2[C@H](CO)[C@@H](c3ccc(/C=C/c4ccccc4)cc3)[C@H]2C1 ?
T cruzi growth-1: 105.1*; GASC1 inh: -0.8; Pf Dd2 growth: 9.0; T cruzi growth-2: 108.7*; T cruzi growth-3: 72.6; 3T3 cytotox: 33.2; NIH3T3 tox 2: 103.6*

How did O=C(Cc1ccccc1)N1CCCCN2[C@H](CO)[C@@H](c3ccc(C#Cc4ccccc4)cc3)[C@@H]2C1 do in these assays?
T cruzi growth-1: 106.4*; GASC1 inh: 2.0; Pf Dd2 growth: -40.2; T cruzi growth-2: 99.8*; T cruzi growth-3: 70.0; 3T3 cytotox: 2.8; NIH3T3 tox 2: 105.5*

What do the screens show for `Cc1ccccc1-c1ccc([C@H]2[C@H]3CN(C(=O)Cc4ccccn4)CCCCN3[C@H]2CO)cc1`?
T cruzi growth-1: inconclusive; GASC1 inh: -0.9; Pf Dd2 growth: -11.5; T cruzi growth-2: 51.2; T cruzi growth-3: -0.6; 3T3 cytotox: -17.1; NIH3T3 tox 2: 8.3

How did CO/C1=C/C(C)=C/[C@@H](C)[C@@H](O)[C@@H](C)C/C(C)=C/C=C\[C@H](OC)[C@@H]([C@@H](C)[C@@H](O)[C@H](C)[C@@]2(O)C[C@@H](O)[C@H](C)[C@@H](C(C)C)O2)OC1=O do in these assays?
IDH1 mut inh: 1.5

What do the screens show for `Cc1ccccc1-c1ccc([C@@H]2[C@H]3CN(C(=O)Cc4ccccn4)CCCCN3[C@H]2CO)cc1`?
T cruzi growth-1: 98.7*; GASC1 inh: -1.4; Pf Dd2 growth: -2.4; T cruzi growth-2: 67.6; T cruzi growth-3: 27.1; 3T3 cytotox: -6.4; NIH3T3 tox 2: 8.7

Results for O=C(Cc1ccncc1)N1CCCCN2[C@H](CO)[C@H](c3ccc(C#Cc4ccccc4F)cc3)[C@H]2C1 ?
T cruzi growth-1: inconclusive; GASC1 inh: 6.1; Pf Dd2 growth: -37.7; T cruzi growth-2: 103.8*; T cruzi growth-3: 67.5; 3T3 cytotox: 26.3; NIH3T3 tox 2: 102.8*

What do the screens show for `COc1ccc(C#Cc2ccc([C@@H]3[C@@H](CO)N4CCCCN(C(=O)Cc5cccnc5)C[C@H]34)cc2)cc1`?
T cruzi growth-1: 100.2*; GASC1 inh: 0.2; Pf Dd2 growth: -40.2; T cruzi growth-2: 106.2*; T cruzi growth-3: 37.8; 3T3 cytotox: 24.4; NIH3T3 tox 2: 105.1*

What do the screens show for `O=C(Cc1cccnc1)N1CCCCN2[C@H](CO)[C@H](c3ccc(/C=C/c4ccccc4)cc3)[C@H]2C1`?
T cruzi growth-1: -215.0; GASC1 inh: 0.2; Pf Dd2 growth: -44.2

Results for C#CCN1C(C)=C(C(=O)CCO)C(c2cccc(-n3oo3)c2)C(C(=O)OC)=C1C (configuration not stated) ?
IDH1 mut inh: -0.2

How did CC[C@H]1CN2CCc3cc(OC)c(OC)cc3[C@@H]2C[C@@H]1C[C@H]1NCCc2cc(O)c(OC)cc21 do in these assays?
IDH1 mut inh: 1.5

How did N#Cc1cccc(-c2ccc([C@@H]3[C@H]4CN(C(=O)Cc5ccccc5)CCCCN4[C@H]3CO)cc2)c1 do in these assays?
T cruzi growth-1: 90.4; GASC1 inh: 0.3; Pf Dd2 growth: -11.7

Results for COc1ccc2c(c[n+](C)c3c4cc5c(cc4ccc23)OCO5)c1OC ?
IDH1 mut inh: 100.6*

Results for O=C1/C(=C/c2ccccc2)C[C@@]2(O)C3Cc4ccc(O)c5c4[C@@]2(CCN3CC2CC2)[C@H]1O5 ?
IDH1 mut inh: 0.5

Results for OC[C@H]1Nc2ccc(C#Cc3cccnc3)cc2[C@H]2NCC[C@H]21 ?
GASC1 inh: 2.3; Pf Dd2 growth: -88.4*

What do the screens show for `O=C1Nc2cc(Cl)c(Cl)cc2N2CCNCC12` (configuration not stated)?
IDH1 mut inh: 1.5

What do the screens show for `Cc1ccccc1-c1ccc([C@H]2[C@@H](CO)N3CCCCN(C(=O)Cc4ccccn4)C[C@@H]23)cc1`?
T cruzi growth-1: 102.8*; GASC1 inh: 0.8; Pf Dd2 growth: 5.8; T cruzi growth-2: 96.5*; T cruzi growth-3: 85.5; 3T3 cytotox: 23.0; NIH3T3 tox 2: inconclusive

How did O=C(Cc1ccccc1)N1CCCCN2[C@H](CO)[C@@H](c3ccc(C#Cc4ccccc4)cc3)[C@H]2C1 do in these assays?
T cruzi growth-1: 117.9*; GASC1 inh: -0.5; Pf Dd2 growth: -52.9; T cruzi growth-2: 97.1*; T cruzi growth-3: 84.2; 3T3 cytotox: 57.7*; NIH3T3 tox 2: 104.7*

How did COc1ccc2c(c1OC)CN1CCc3cc4c(cc3C1C2)OCO4 (configuration not stated) do in these assays?
IDH1 mut inh: -2.7

What do the screens show for `COc1ccc(C#Cc2ccc([C@H]3[C@H]4CN(C(=O)Cc5ccccc5)CCCCN4[C@H]3CO)cc2)cc1`?
T cruzi growth-1: 79.7; GASC1 inh: -2.3; Pf Dd2 growth: -17.0

How did O=C(Cc1ccncc1)N1CCCCN2[C@@H](CO)[C@@H](c3ccc(C#Cc4ccccc4F)cc3)[C@@H]2C1 do in these assays?
T cruzi growth-1: 65.9; GASC1 inh: -0.2; Pf Dd2 growth: -62.1

Results for CC(C)C1(NC(=O)C2CC3c4cccc5[nH]cc(c45)CC3N(C)C2)OC2(O)C3CCCN3C(=O)C(Cc3ccccc3)N2C1=O (configuration not stated) ?
IDH1 mut inh: -2.1

What do the screens show for `COc1ccc(C#Cc2ccc([C@@H]3[C@H](CO)N4CCCCN(C(=O)Cc5cccnc5)C[C@@H]34)cc2)cc1`?
T cruzi growth-1: 112.1*; GASC1 inh: -1.1; Pf Dd2 growth: -15.7; T cruzi growth-2: 106.6*; T cruzi growth-3: 90.4; 3T3 cytotox: 39.0*; NIH3T3 tox 2: 103.7*

Bioassay records (PubChem)
